ChEMBL document CHEMBL5058577, “EUbOPEN Chemogenomics Library 2 (Multiplex)” (2022)

Tested on: HEK-293T
Assay: Multiplex assay against HEK293T
Assay type: toxicity, cell-based
Conditions: human
Method in brief: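 Values for tubulin, mitochondrial-mass and membrane-permeability phenotypes are per cents of cells with healthy nuclei. These cells were identified by CellPathfinder machine-learning gating of live cells that had been stained at seeding with Hoechst33342, BioTracker Green Microtubule Cytoskeleton Dye, MitoTracker Red and Annexin V Alexa Fluor 680 and imaged on a CQ1 microscope at 37°C and 5% CO2 after compound addition. The gating first set Hoechst high-intensity objects apart from normal cells, then split normal cells into healthy, pyknosed or fragmented nuclei, and pyknosed cells into mitotic or apoptotic.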

[1] = 12 h, 1 µM, compound concentration 1 uM, replicate 1
[2] = 12 h, 1 µM, compound concentration 1 uM, replicate 2
[3] = 12 h, 10 µM, compound concentration 10 uM, replicate 1
[4] = 12 h, 10 µM, compound concentration 10 uM, replicate 2
[5] = 24 h, 1 µM, compound concentration 1 uM, replicate 1
[6] = 24 h, 1 µM, compound concentration 1 uM, replicate 2
[7] = 24 h, 10 µM, compound concentration 10 uM, replicate 1
[8] = 24 h, 10 µM, compound concentration 10 uM, replicate 2
[9] = 48 h, 1 µM, compound concentration 1 uM, replicate 1
[10] = 48 h, 1 µM, compound concentration 1 uM, replicate 2
[11] = 48 h, 10 µM, compound concentration 10 uM, replicate 1
[12] = 48 h, 10 µM, compound concentration 10 uM, replicate 2

SMILES: C[C@H](NC(=O)c1c(C(F)F)nn(C)c1Oc1cccc(C(F)(F)F)c1)c1ccc(C(=O)O)cc1 [PALUPIPRANT]
- Population Apoptotic (%) [1]: 40%
- Population Fragmented Nuclei (%) [1]: 6%
- Population Healthy Nuclei (%) [1]: 80%
- Population Hoechst High Intensity Objects (%) [1]: 7%
- Population Membrane Permeable-Phenotype (%) [1]: 0%
- Population Mitochondria Different-Phenotype (%) [1]: 44%
- Population Mitotic Cells (%) [1]: 59%
- Population Normal (%) [1]: 92%
- Population Pyknosed Nuclei (%) [1]: 13%
- Population Tubulin-Different-Phenotype (%) [1]: 28%
- Total Cell Count [1]: 407
- Population Apoptotic (%) [2]: 27%
- Population Healthy Nuclei (%) [2]: 83%
- Population Hoechst High Intensity Objects (%) [2]: 5%
- Population Mitochondria Different-Phenotype (%) [2]: 60%
- Population Mitotic Cells (%) [2]: 72%
- Population Normal (%) [2]: 94%
- Population Pyknosed Nuclei (%) [2]: 10%
- Total Cell Count [2]: 475
- Population Apoptotic (%) [3]: 38%
- Population Fragmented Nuclei (%) [3]: 7%
- Population Healthy Nuclei (%) [3]: 76%
- Population Hoechst High Intensity Objects (%) [3]: 7%
- Population Membrane Permeable-Phenotype (%) [3]: 0%
- Population Mitochondria Different-Phenotype (%) [3]: 55%
- Population Mitotic Cells (%) [3]: 61%
- Population Normal (%) [3]: 92%
- Population Pyknosed Nuclei (%) [3]: 16%
- Population Tubulin-Different-Phenotype (%) [3]: 40%
- Total Cell Count [3]: 371
- Population Apoptotic (%) [4]: 60%
- Population Fragmented Nuclei (%) [4]: 5%
- Population Healthy Nuclei (%) [4]: 77%
- Population Hoechst High Intensity Objects (%) [4]: 10%
- Population Mitochondria Different-Phenotype (%) [4]: 68%
- Population Mitotic Cells (%) [4]: 40%
- Population Normal (%) [4]: 89%
- Population Pyknosed Nuclei (%) [4]: 17%
- Population Tubulin-Different-Phenotype (%) [4]: 27%
- Total Cell Count [4]: 293
- Population Apoptotic (%) [5]: 36%
- Population Fragmented Nuclei (%) [5]: 9%
- Population Healthy Nuclei (%) [5]: 80%
- Population Hoechst High Intensity Objects (%) [5]: 5%
- Population Membrane Permeable-Phenotype (%) [5]: 1%
- Population Mitochondria Different-Phenotype (%) [5]: 27%
- Population Mitotic Cells (%) [5]: 63%
- Population Normal (%) [5]: 94%
- Population Pyknosed Nuclei (%) [5]: 10%
- Population Tubulin-Different-Phenotype (%) [5]: 18%
- Total Cell Count [5]: 527
- Population Apoptotic (%) [6]: 46%
- Population Fragmented Nuclei (%) [6]: 7%
- Population Healthy Nuclei (%) [6]: 83%
- Population Hoechst High Intensity Objects (%) [6]: 4%
- Population Membrane Permeable-Phenotype (%) [6]: 0%
- Population Mitochondria Different-Phenotype (%) [6]: 35%
- Population Mitotic Cells (%) [6]: 53%
- Population Normal (%) [6]: 95%
- Population Pyknosed Nuclei (%) [6]: 9%
- Population Tubulin-Different-Phenotype (%) [6]: 19%
- Total Cell Count [6]: 604
- Population Apoptotic (%) [7]: 26%
- Population Fragmented Nuclei (%) [7]: 9%
- Population Healthy Nuclei (%) [7]: 74%
- Population Hoechst High Intensity Objects (%) [7]: 3%
- Population Membrane Permeable-Phenotype (%) [7]: 0%
- Population Mitochondria Different-Phenotype (%) [7]: 46%
- Population Mitotic Cells (%) [7]: 73%
- Population Normal (%) [7]: 96%
- Population Pyknosed Nuclei (%) [7]: 16%
- Population Tubulin-Different-Phenotype (%) [7]: 29%
- Total Cell Count [7]: 465
- Population Apoptotic (%) [8]: 55%
- Population Fragmented Nuclei (%) [8]: 7%
- Population Healthy Nuclei (%) [8]: 79%
- Population Hoechst High Intensity Objects (%) [8]: 7%
- Population Mitochondria Different-Phenotype (%) [8]: 52%
- Population Mitotic Cells (%) [8]: 44%
- Population Normal (%) [8]: 92%
- Population Pyknosed Nuclei (%) [8]: 13%
- Population Tubulin-Different-Phenotype (%) [8]: 19%
- Total Cell Count [8]: 353
- Population Apoptotic (%) [9]: 25%
- Population Fragmented Nuclei (%) [9]: 13%
- Population Healthy Nuclei (%) [9]: 79%
- Population Hoechst High Intensity Objects (%) [9]: 2%
- Population Membrane Permeable-Phenotype (%) [9]: 1%
- Population Mitochondria Different-Phenotype (%) [9]: 17%
- Population Mitotic Cells (%) [9]: 75%
- Population Normal (%) [9]: 97%
- Population Pyknosed Nuclei (%) [9]: 7%
- Population Tubulin-Different-Phenotype (%) [9]: 13%
- Total Cell Count [9]: 916
- Population Apoptotic (%) [10]: 21%
- Population Fragmented Nuclei (%) [10]: 14%
- Population Healthy Nuclei (%) [10]: 78%
- Population Hoechst High Intensity Objects (%) [10]: 4%
- Population Membrane Permeable-Phenotype (%) [10]: 0%
- Population Mitochondria Different-Phenotype (%) [10]: 18%
- Population Mitotic Cells (%) [10]: 78%
- Population Normal (%) [10]: 95%
- Population Pyknosed Nuclei (%) [10]: 6%
- Population Tubulin-Different-Phenotype (%) [10]: 9%
- Total Cell Count [10]: 867
- Population Apoptotic (%) [11]: 29%
- Population Fragmented Nuclei (%) [11]: 18%
- Population Healthy Nuclei (%) [11]: 75%
- Population Hoechst High Intensity Objects (%) [11]: 1%
- Population Membrane Permeable-Phenotype (%) [11]: 1%
- Population Mitochondria Different-Phenotype (%) [11]: 24%
- Population Mitotic Cells (%) [11]: 70%
- Population Normal (%) [11]: 98%
- Population Pyknosed Nuclei (%) [11]: 6%
- Population Tubulin-Different-Phenotype (%) [11]: 16%
- Total Cell Count [11]: 821
- Population Apoptotic (%) [12]: 28%
- Population Fragmented Nuclei (%) [12]: 15%
- Population Healthy Nuclei (%) [12]: 77%
- Population Hoechst High Intensity Objects (%) [12]: 3%
- Population Membrane Permeable-Phenotype (%) [12]: 0%
- Population Mitochondria Different-Phenotype (%) [12]: 28%
- Population Mitotic Cells (%) [12]: 71%
- Population Normal (%) [12]: 96%
- Population Tubulin-Different-Phenotype (%) [12]: 17%
- Total Cell Count [12]: 554
